Calls of active or inactive are those of the source. The calls are words filed in the database; no cut-off is given here.

What is called IC50 is the concentration that inhibits the measured activity by half. Higher therefore signals weaker potency. One may read the inhibition as the share of the control response that was lost under treatment. Low values mean little suppression, high ones strong suppression.

For assay [1], the system named is FM3A. Nature of the assay: Antiproliferative activity against mouse FM3A cells. Format: functional, cell-based.
The subject of assay [2] is L1210. Nature of the assay: Antiproliferative activity against mouse L1210 cells. The class given is functional, cell-based. The procedure, abridged:
(§1)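 Tumor cell proliferation assay. IC50 is the compound concentration giving 50% inhibition of proliferation, taken from dose-response curves. Reported as mean ± SE from at least three independent experiments.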

The test system of assay [3] is CCRF-CEM. As to the kind of experiment: Antiproliferative activity against human CEM cells. Format: functional, cell-based.
Assay [4] relates to MOLT-4. As to the kind of experiment: Antiproliferative activity against human Molt4/C8 cells. Format: functional, cell-based. The procedure, abridged: as §1
Assay [5] concerns the target Tubulin (Homo sapiens) (UniProt P68371+Q9H4B7+P0DPH7+P68366+Q13509+Q71U36+P04350+Q3ZCM7+P07437+P68363+Q9BQE3+Q6PEY2+Q13885+Q9BVA1+Q9BUF5). Nature of the assay: Inhibition of [3H]colchicine binding to tubulin at 1 uM. Format: protein-complex assay. The procedure, abridged: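 Binding of [3H]colchicine to tubulin. Tubulin at 1 µM, [3H]colchicine at 5 µM, inhibitor at 1 µM. Read-out is percent inhibition of colchicine binding.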

In assay [6] the target is Tubulin. As to the kind of experiment: Inhibition of tubulin polymerization. The class given is functional, Homo sapiens. In short, it runs like this: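 Tubulin assembly assay with tubulin at 10 µM. IC50 taken for inhibition of polymerization.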
The subject of assay [7] is HL-60. Nature of the assay: Cell cycle arrest at HL60 cells by accumulation at sub G0/G1 phase at 20 nM. The class given is functional, cell-based. As to conditions: Homo sapiens. In short, it runs like this: (§2)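 HL60 acute myeloblastic leukemia cells exposed to compound for 24 h, then stained with propidium iodide and analyzed by flow cytometry. Populations scored in sub-G0-G1 (apoptotic), G0-G1, S and G2-M phases, relative to untreated control cells.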

For assay [8], the system named is HL-60. As to the kind of experiment: Cell cycle arrest in HL60 cells by accumulation at G2/M phase at 20 nM. Format: functional, cell-based. Particulars: Homo sapiens. The procedure, abridged: as §2
Assay [9] relates to HL-60. Nature of the assay: Cell cycle arrest in HL60 cells by accumulation at G2/M phase at 8 nM. Format: functional, cell-based. As to conditions: Homo sapiens. The procedure, abridged: as §2
Assay [10] has as its system HL-60. Nature of the assay: Cell cycle arrest in HL60 cells by accumulation at S phase at 8 nM. Particulars: Homo sapiens. The class given is functional, cell-based. The procedure, abridged:
as §2

For assay [11], the system named is HL-60. As to the kind of experiment: Induction of apoptosis in HL60 cells by arrest at sub G0/G1 phase at 8 nM. As to conditions: Homo sapiens. The class given is functional, cell-based. The procedure, abridged: as §2
Assay [12] deals with HL-60. Nature of the assay: Cell cycle arrest in HL60 cells by accumulation at G2/M phase at 40 nM. Format: functional, cell-based. Particulars: Homo sapiens. The procedure, abridged: as §2
In assay [13] the test system is HL-60. Nature of the assay: Cell cycle arrest in HL60 cells by accumulation at G2/M phase at 15 nM. Format: functional, cell-based. As to conditions: Homo sapiens. In short, it runs like this:
as §2

The subject of assay [14] is HL-60. Nature of the assay: Induction of apoptosis in HL60 cells by arrest at sub G0/G1 phase at 15 nM. The class given is functional, cell-based. As to conditions: Homo sapiens. The procedure, abridged:
as §2

With `COc1cc(C(=O)c2sc(-c3ccc([N+](=O)[O-])cc3)cc2N)cc(OC)c1OC`, the concentration for half-maximal inhibition (IC50) is 64 nM in assay [1], 100 nM in [2], 99 nM in assay [3] and 110 nM in assay [4].

For the compound `COc1cc(C(=O)c2sc(-c3cccs3)cc2N)cc(OC)c1OC`, the half-inhibitory concentration (IC50) worked out at 1.7 nM in assay [1]; 9.8 nM in assay [2]; 9.4 nM in [3]; 1200 nM in assay [6]; 8.9 nM in assay [4]. In [5], this compound yielded an inhibition of 80%. Further, the result in [7] and in [8] was Active.

In the case of `COc1cc(C(=O)c2cc(-c3ccc(C)cc3)sc2N)cc(OC)c1OC`, in [5], the inhibition stood at 90%. Also, in [6], the IC50 came to 800 nM.

For the compound `COc1ccc(/C=C\c2cc(OC)c(OC)c(OC)c2)cc1O` [COMBRETASTATIN A4], the half-maximal inhibitory concentration (IC50) in assay [2] was 2.8 nM; in assay [4] it was 1.6 nM.

On to `COc1cc(C(=O)c2sc(-c3ccc(F)cc3)cc2N)cc(OC)c1OC`, for which the concentration for half-maximal inhibition (IC50) in assay [1] was determined as 16 nM; in assay [2] it was 20 nM; in assay [3], 15 nM; in assay [6] it was 1500 nM; in [4] it was 12 nM. In assay [5], this compound returned an inhibition of 70%.

As to `COc1cc(C(=O)c2sc(-c3ccccc3)cc2N)cc(OC)c1OC`, the result in assay [9], in assay [10], in [11] and in assay [12] was Active. Also, the IC50 came out at 13 nM in assay [1]; 11 nM in assay [2]; 4.5 nM in assay [3]; 1200 nM in assay [6]; 5.3 nM in [4]. The inhibition in assay [5] worked out at 81%.

Take `COc1cc(C(=O)c2cc(-c3ccc(F)cc3)sc2N)cc(OC)c1OC`: in [6], the concentration for half-maximal inhibition (IC50) was 860 nM.

On to `COc1cccc(-c2cc(N)c(C(=O)c3cc(OC)c(OC)c(OC)c3)s2)c1`, for which the IC50 worked out at 36 nM in [1]; 22 nM in assay [2]; 16 nM in assay [3]; 640 nM in [6]; 17 nM in assay [4]. For the same compound, the inhibition in assay [5] worked out at 81%.

With `COc1cc(C(=O)c2sc(-c3cccc([N+](=O)[O-])c3)cc2N)cc(OC)c1OC`, the IC50 in assay [1] amounted to 17 nM; in assay [2] it was 11 nM; in assay [3], 5.9 nM; in [6], 970 nM; in [4] it was 7.5 nM. Further, the inhibition in assay [5] came out at 74%. The outcome in [13] and in assay [14] was Active.

Consider `COc1cc(C(=O)c2sc(-c3ccc(C(F)(F)F)cc3)cc2N)cc(OC)c1OC`, for which the 50% inhibitory concentration (IC50) in [1] is 540 nM; in [2], 370 nM; in [3], 270 nM; in assay [4], 250 nM.

Take `COc1cc(C(=O)c2sc(-c3cc(OC)c(OC)c(OC)c3)cc2N)cc(OC)c1OC`: the half-inhibitory concentration (IC50) in assay [1] came out at 3500 nM; in [2], 2300 nM; in [3], 840 nM; in assay [4], 1200 nM.

Regarding `COc1cccc(-c2cc(C(=O)c3cc(OC)c(OC)c(OC)c3)c(N)s2)c1`, inhibition in assay [6] was half-maximal at 1200 nM (IC50).

Take `COc1cc(C(=O)c2sc(-c3ccc(C)cc3)cc2N)cc(OC)c1OC`: the IC50 is 16 nM in assay [1]; 18 nM in [2]; 15 nM in assay [3]; 1100 nM in [6]; 16 nM in assay [4]. Besides, the inhibition in assay [5] turned out to be 80%.

`COc1cc(C(=O)c2sc(-c3ccccc3Cl)cc2N)cc(OC)c1OC`: the half-maximal inhibitory concentration (IC50) in assay [1] was 34 nM; in [2], 20 nM; in [3] it was 16 nM; in [6], 1200 nM; in assay [4], 17 nM. In [5], this compound yielded an inhibition of 76%.

On to `CCOc1ccc(-c2cc(N)c(C(=O)c3cc(OC)c(OC)c(OC)c3)s2)cc1`, for which the concentration for half-maximal inhibition (IC50) in assay [1] was found to be 510 nM; in assay [2], 590 nM; in [3], 270 nM; in assay [4] it was 240 nM.

As for `COc1cc(C(=O)c2sc(-c3ccsc3)cc2N)cc(OC)c1OC`, the concentration for half-maximal inhibition (IC50) in assay [1] is 3.7 nM; in assay [2] it was 12 nM; in assay [3] it was 9.6 nM; in assay [6], 1300 nM; in [4], 8.8 nM. Further, the inhibition in assay [5] came to 81%. In addition, the result in [7] and in assay [8] was Active.

For `COc1cc(C(=O)c2sc(-c3ccc(I)cc3)cc2N)cc(OC)c1OC`, the IC50 in [1] amounted to 420 nM; in assay [2], 400 nM; in assay [3] it was 150 nM; in assay [4], 190 nM.

On to `COc1cc(C(=O)c2sc(-c3ccc(Cl)cc3)cc2N)cc(OC)c1OC`, for which the IC50 in assay [1] is 90 nM; in assay [2], 93 nM; in assay [3], 70 nM; in [4] it was 77 nM.

Regarding `COc1cc(C(=O)c2sc(-c3ccncc3)cc2N)cc(OC)c1OC`, the half-inhibitory concentration (IC50) in [1] amounted to 150 nM; in assay [2], 180 nM; in [3], 110 nM; in assay [4], 88 nM.

`COc1cc(C(=O)c2sc(-c3ccc(Br)cc3)cc2N)cc(OC)c1OC`: the IC50 in assay [1] is 150 nM; in assay [2] it was 100 nM; in assay [3] it was 86 nM; in assay [4], 92 nM.

For `COc1ccc(-c2cc(N)c(C(=O)c3cc(OC)c(OC)c(OC)c3)s2)cc1`, the IC50 in assay [1] was determined as 31 nM; in assay [2], 45 nM; in [3] it was 19 nM; in assay [6], 1100 nM; in [4] it was 18 nM. The compound further yielded an inhibition in assay [5] of 60%.

Regarding `COc1ccc(-c2cc(N)c(C(=O)c3cc(OC)c(OC)c(OC)c3)s2)cc1OC`, the IC50 in [1] came out at 72 nM; in [2], 40 nM; in [3], 20 nM; in assay [6], 1100 nM; in assay [4], 20 nM. The same compound came in with an inhibition in [5] of 53%.

In the case of `COc1cc(C(=O)c2sc(-c3ccc(Cl)c(Cl)c3)cc2N)cc(OC)c1OC`, the half-maximal inhibitory concentration (IC50) was 400 nM in [1], 260 nM in assay [2], 290 nM in [3] and 270 nM in assay [4].

With `COc1cc(C(=O)c2sc(-c3ccc(-c4ccccc4)cc3)cc2N)cc(OC)c1OC`, the 50% inhibitory concentration (IC50) in [1], in [2], in assay [3] and in assay [4] was over 10000 nM each time.

Consider `COc1cc(C(=O)c2cc(-c3ccccc3)sc2N)cc(OC)c1OC`, for which the inhibition in assay [5] turned out to be 77%. This compound also showed an IC50 in assay [6] of 1300 nM.

For the compound `COc1ccc(-c2cc(C(=O)c3cc(OC)c(OC)c(OC)c3)c(N)s2)cc1`, the concentration for half-maximal inhibition (IC50) in assay [6] is 1100 nM.

Values taken from ChEMBL document CHEMBL1137402, “Synthesis and biological evaluation of 2-(3',4',5'-trimethoxybenzoyl)-3-amino 5-aryl thiophenes as a new class of tubulin inhibitors” (J Med Chem, 2006).
